Measurements taken from ChEMBL document CHEMBL4385665, “Synthesis of N-arylindazole-3-carboxamide and N-benzoylindazole derivatives and their evaluation against α-MSH-stimulated melanogenesis” (Bioorg Med Chem Lett, 2019).

Assays:
B16 [1] = test: Inhibition of alpha-MSH-stimulated melanogenesis in mouse B16 cells assessed as reduction in melanin production incubated for 3 days; type: functional, cell-based; conditions: B16, 72 h
Outline: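 B16 melanoma cells stimulated with α-MSH (100nM) and incubated with test agent for three days. Melanin released into the culture medium was quantified by sample absorbance against a synthetic melanin standard, and IC50 values were derived from inhibition of melanin formation.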

B16 [2] = test: Potency index, ratio of IC50 for arbutin to IC50 for test compound for inhibition of alpha-MSH-stimulated melanogenesis in mouse B16 cells assessed as reduction in melanin production incubated for 3 days; type: functional

SMILES	IC50 (B16 [1]) [µM]	Ratio IC50 (B16 [2])
COc1ccccc1NC(=O)c1n[nH]c2ccccc12	16	4
COc1cccc(NC(=O)c2n[nH]c3ccccc23)c1	36	
Cc1cccc(NC(=O)c2n[nH]c3ccccc23)c1	15	
Cc1ccc(NC(=O)c2n[nH]c3ccccc23)cc1	38	
O=C(Nc1ccccc1O)c1n[nH]c2ccccc12	21	
O=C(Nc1cccc(O)c1)c1n[nH]c2ccccc12	35	
O=C(Nc1ccc(C(F)(F)F)cc1)c1n[nH]c2ccccc12	15	4
O=C(Nc1ccc(OC(F)(F)F)cc1)c1n[nH]c2ccccc12	13	5
O=C(Nc1ccccc1)c1n[nH]c2ccccc12	40	
OC[C@H]1O[C@@H](Oc2ccc(O)cc2)[C@H](O)[C@@H](O)[C@@H]1O [ARBUTIN]	64	

Now from value to molecule, other results behind:

IC50 (B16 [1]) [µM]	SMILES	Ratio IC50 (B16 [2])
20	COc1ccc(NC(=O)c2n[nH]c3ccccc23)cc1	
69	COC(=O)c1ccc(NC(=O)c2n[nH]c3ccccc23)cc1	
93	O=C(Nc1ccc(Cl)cc1)c1n[nH]c2ccccc12	
7	O=C(c1ccccc1Cl)n1ncc2cc([N+](=O)[O-])ccc21	9
51	O=C(c1ccccc1)n1ncc2cc([N+](=O)[O-])ccc21	
18	O=C(Nc1ccc(O)cc1)c1n[nH]c2ccccc12	
32	O=C(c1ccccc1)n1ncc2cc([N+](=O)[O-])c(Br)cc21	
28	Cc1cccc(C(=O)n2ncc3cc([N+](=O)[O-])c(Br)cc32)c1	
55	O=C(Cc1cccs1)n1ncc2cc([N+](=O)[O-])ccc21	
25	O=C(c1ccccc1Cl)n1ncc2cc([N+](=O)[O-])c(Br)cc21	4
60	O=C(c1ccc(Cl)cc1)n1ncc2cc([N+](=O)[O-])ccc21	
77	Cc1cccc(C(=O)n2ncc3cc([N+](=O)[O-])ccc32)c1	
